This passage reports MIC results from ChEMBL document CHEMBL1131139, “Synthesis and antibacterial activity of ketolides (6-O-methyl-3-oxoerythromycin derivatives): a new class of antibacterials highly potent against macrolide-resistant and -susceptible respiratory pathogens” (1998).

Values after ≈ are worked out from the molar mass of the structure shown.

What all share (assay type): functional
The test system of one experiment is Escherichia coli. The experiment is described as follows: In vitro inhibitory activity against Escherichia coli (250 UC5). Summed up: (§1)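 Two-fold agar dilution on Mueller-Hinton agar (pH 7.4). Inoculum from overnight plate cultures suspended in Mueller-Hinton broth, adjusted to 10^9 CFU/mL, diluted 1:200 and spotted by multipoint inoculator at about 10^4 CFU/spot. Plates incubated 37 °C for 20 h. MIC taken as lowest concentration with no visible growth.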

Experiment [1] deals with Haemophilus influenzae. As to the kind of experiment: In vitro inhibitory activity against Haemophilus influenzae (351CB12). Summed up: as §1
Experiment [2] concerns Haemophilus influenzae. As to the kind of experiment: In vitro inhibitory activity against Haemophilus influenzae (351HT3). Summed up:
as §1

Experiment [3] has as its system Staphylococcus epidermidis. As to the kind of experiment: In vitro inhibitory activity against Staphylococcus epidermidis (EryRi 012GO11i). In outline:
as §1

Experiment [4] concerns Staphylococcus aureus. As to the kind of experiment: In vitro inhibitory activity against Staphylococcus aureus (011UC4). In outline:
as §1

In experiment [5] the test system is Staphylococcus aureus. The experiment is described as follows: In vitro inhibitory activity against Staphylococcus aureus (EryRi 011GO25i). Summed up: as §1
Experiment [6] has as its system Streptococcus pneumoniae. As to the kind of experiment: In vitro inhibitory activity against Streptococcus pneumoniae (032UC1). In outline:
as §1

The subject of experiment [7] is Streptococcus pneumoniae. As to the kind of experiment: In vitro inhibitory activity against Streptococcus pneumoniae (EryRc 030SJ1). In outline:
as §1

Experiment [8] relates to Streptococcus pneumoniae. The experiment is described as follows: In vitro inhibitory activity against Streptococcus pneumoniae (EryRi 030SJ5i). Summed up:
as §1

The next experiment has as its system Streptococcus pyogenes. The experiment is described as follows: In vitro inhibitory activity against Streptococcus pyogenes (02A1UC1). In outline: as §1
The subject of experiment [9] is Staphylococcus aureus. As to the kind of experiment: In vitro inhibitory activity against Staphylococcus aureus (EryRc 011CB20). In outline: as §1

For `CCCCCCCCCCN1CCCC(O/N=C2\[C@H](C)C[C@@](C)(OC)[C@H](O[C@@H]3O[C@H](C)C[C@H](N(C)C)[C@H]3O)[C@@H](C)C(=O)[C@@H](C)C(=O)O[C@H](CC)[C@@](C)(O)[C@H](O)[C@H]2C)C1` (some centres not stated), the MIC is 40 µg/mL (≈ 48.4 µM) in the experiment with Escherichia coli; 5 µg/mL (≈ 6.05 µM) against Haemophilus influenzae [1]; 20 µg/mL (≈ 24.2 µM) in the experiment on Haemophilus influenzae [2]; 0.6 µg/mL (≈ 0.726 µM) in [3]; 0.6 µg/mL (≈ 0.726 µM) in the experiment on Staphylococcus aureus [4]; 0.6 µg/mL (≈ 0.726 µM) in the experiment on Staphylococcus aureus [5]. The MIC against Streptococcus pneumoniae [6] is 0.08 µg/mL (≈ 0.0968 µM); against Streptococcus pneumoniae [7] it was 1.2 µg/mL (≈ 1.45 µM); in the experiment on Streptococcus pneumoniae [8], 0.3 µg/mL (≈ 0.363 µM); against Streptococcus pyogenes, 0.08 µg/mL (≈ 0.0968 µM); with Staphylococcus aureus [9] it was 10 µg/mL (≈ 12.1 µM).
In the case of `CC[C@H]1OC(=O)[C@H](C)C(=O)[C@H](C)[C@@H](O[C@@H]2O[C@H](C)C[C@H](N(C)C)[C@H]2O)[C@](C)(OC)C[C@@H](C)C(=O)[C@H](C)[C@H]2N(NCCCc3cccc(Cl)c3)C(=O)O[C@]12C`, the MIC against Escherichia coli is 40 µg/mL (≈ 51.3 µM); against Haemophilus influenzae [1], 2.5 µg/mL (≈ 3.2 µM); in the experiment on Haemophilus influenzae [2], 1.2 µg/mL (≈ 1.54 µM); in experiment [3] it was 0.04 µg/mL (≈ 0.0513 µM); with Staphylococcus aureus [4], 0.04 µg/mL (≈ 0.0513 µM); in the experiment with Staphylococcus aureus [5] it was 0.08 µg/mL (≈ 0.103 µM). Moreover, the MIC against Streptococcus pneumoniae [6] was determined as 0.02 µg/mL (≈ 0.0256 µM); in the experiment on Streptococcus pneumoniae [7], 2.5 µg/mL (≈ 3.2 µM); in the experiment with Streptococcus pneumoniae [8], 0.08 µg/mL (≈ 0.103 µM); with Streptococcus pyogenes, 0.02 µg/mL (≈ 0.0256 µM); against Staphylococcus aureus [9] it was 40 µg/mL (≈ 51.3 µM).
`CC[C@H]1OC(=O)[C@H](C)C(=O)[C@H](C)[C@@H](O[C@@H]2O[C@H](C)C[C@H](N(C)C)[C@H]2O)[C@](C)(OC)C[C@@H](C)/C(=N\OC2CCCN(C)C2)[C@H](C)[C@@H](O)[C@]1(C)O` (some centres not stated): the MIC against Escherichia coli came to 40 µg/mL (≈ 57.1 µM); against Haemophilus influenzae [1], 10 µg/mL (≈ 14.3 µM); against Haemophilus influenzae [2], 10 µg/mL (≈ 14.3 µM); in experiment [3], 0.6 µg/mL (≈ 0.857 µM); against Staphylococcus aureus [4] it was 0.08 µg/mL (≈ 0.114 µM); in the experiment with Staphylococcus aureus [5], 0.3 µg/mL (≈ 0.429 µM). Besides, the MIC with Streptococcus pneumoniae [6] stood at 0.02 µg/mL (≈ 0.0286 µM); with Streptococcus pneumoniae [7], 10 µg/mL (≈ 14.3 µM); in the experiment with Streptococcus pneumoniae [8], 40 µg/mL (≈ 57.1 µM); in the experiment with Streptococcus pyogenes it was 0.04 µg/mL (≈ 0.0571 µM); in the experiment on Staphylococcus aureus [9] it was 40 µg/mL (≈ 57.1 µM).
Regarding `CC[C@H]1OC(=O)[C@H](C)C(=O)[C@H](C)[C@@H](O[C@@H]2O[C@H](C)C[C@H](N(C)C)[C@H]2O)[C@](C)(OC)C[C@@H](C)/C(=N\OCCN(C)C)[C@H](C)[C@@H](O)[C@]1(C)O`, the MIC in the experiment on Escherichia coli worked out at 40 µg/mL (≈ 59.4 µM); against Haemophilus influenzae [1], 20 µg/mL (≈ 29.7 µM); in the experiment with Haemophilus influenzae [2], 20 µg/mL (≈ 29.7 µM); in experiment [3], 20 µg/mL (≈ 29.7 µM); in the experiment on Staphylococcus aureus [4], 0.08 µg/mL (≈ 0.119 µM); against Staphylococcus aureus [5], 1.2 µg/mL (≈ 1.78 µM). Further, the MIC is 0.15 µg/mL (≈ 0.223 µM) in the experiment with Streptococcus pneumoniae [6]; 2.5 µg/mL (≈ 3.71 µM) against Streptococcus pneumoniae [7]; 0.15 µg/mL (≈ 0.223 µM) in the experiment on Streptococcus pneumoniae [8]; 0.01 µg/mL (≈ 0.0148 µM) against Streptococcus pyogenes; 40 µg/mL (≈ 59.4 µM) against Staphylococcus aureus [9].
As for `CC[C@H]1OC(=O)[C@H](C)C(=O)[C@H](C)[C@@H](O[C@@H]2O[C@H](C)C[C@H](N(C)C)[C@H]2O)[C@](C)(OC)C[C@@H](C)/C(=N\OCCNCc2ccccc2)[C@H](C)[C@@H](O)[C@]1(C)O`, the MIC against Escherichia coli was found to be 40 µg/mL (≈ 54.4 µM); in the experiment with Haemophilus influenzae [1], 40 µg/mL (≈ 54.4 µM); with Haemophilus influenzae [2], 40 µg/mL (≈ 54.4 µM); in [3] it was 5 µg/mL (≈ 6.79 µM); in the experiment with Staphylococcus aureus [4], 0.6 µg/mL (≈ 0.815 µM); in the experiment with Staphylococcus aureus [5], 5 µg/mL (≈ 6.79 µM). Moreover, the MIC in the experiment on Streptococcus pneumoniae [6] turned out to be 0.15 µg/mL (≈ 0.204 µM); against Streptococcus pneumoniae [7], 40 µg/mL (≈ 54.4 µM); in the experiment with Streptococcus pneumoniae [8] it was 40 µg/mL (≈ 54.4 µM); in the experiment with Streptococcus pyogenes it was 0.6 µg/mL (≈ 0.815 µM); in the experiment with Staphylococcus aureus [9], 40 µg/mL (≈ 54.4 µM).
With `CC[C@H]1OC(=O)[C@H](C)C(=O)[C@H](C)[C@@H](O[C@@H]2O[C@H](C)C[C@H](N(C)C)[C@H]2O)[C@](C)(OC)C[C@@H](C)/C(=N\O[C@@H]2CCCN(Cc3ccc(-c4ccccc4)cc3)C2)[C@H](C)[C@@H](O)[C@]1(C)O`, the MIC against Escherichia coli worked out at 40 µg/mL (≈ 46.9 µM); with Haemophilus influenzae [1], 10 µg/mL (≈ 11.7 µM); in the experiment with Haemophilus influenzae [2], 40 µg/mL (≈ 46.9 µM); in [3], 0.6 µg/mL (≈ 0.704 µM); in the experiment with Staphylococcus aureus [4], 0.6 µg/mL (≈ 0.704 µM); in the experiment on Staphylococcus aureus [5], 0.3 µg/mL (≈ 0.352 µM). In addition, the MIC with Streptococcus pneumoniae [6] was 0.3 µg/mL (≈ 0.352 µM); against Streptococcus pneumoniae [7], 5 µg/mL (≈ 5.87 µM); in the experiment with Streptococcus pneumoniae [8], 0.3 µg/mL (≈ 0.352 µM); against Streptococcus pyogenes, 0.04 µg/mL (≈ 0.0469 µM); against Staphylococcus aureus [9], 20 µg/mL (≈ 23.5 µM).
In the case of `CC[C@H]1OC(=O)[C@H](C)C(=O)[C@H](C)[C@@H](O[C@@H]2O[C@H](C)C[C@H](N(C)C)[C@H]2O)[C@](C)(OC)C[C@@H](C)/C(=N\OC[C@@H](N)C(=O)OC)[C@H](C)[C@@H](O)[C@]1(C)O`, the MIC against Escherichia coli turned out to be 40 µg/mL (≈ 56.8 µM); against Haemophilus influenzae [1], 40 µg/mL (≈ 56.8 µM); with Haemophilus influenzae [2], 40 µg/mL (≈ 56.8 µM); in experiment [3], 2.5 µg/mL (≈ 3.55 µM); with Staphylococcus aureus [4], 1.2 µg/mL (≈ 1.7 µM); against Staphylococcus aureus [5] it was 10 µg/mL (≈ 14.2 µM). Moreover, the MIC in the experiment with Streptococcus pneumoniae [6] turned out to be 0.6 µg/mL (≈ 0.852 µM); with Streptococcus pneumoniae [7], 40 µg/mL (≈ 56.8 µM); against Streptococcus pneumoniae [8], 20 µg/mL (≈ 28.4 µM); in the experiment on Streptococcus pyogenes, 0.6 µg/mL (≈ 0.852 µM); in the experiment with Staphylococcus aureus [9], 40 µg/mL (≈ 56.8 µM).
